“Also recorded” adds a separate entry of the source. Where two headings read alike, the source gives them in different places. Values belong to the compound of their own block, whether it stands above or below them.
Key:
USP7 catalytic domain = USP7 catalytic domain (Homo sapiens, UniProt Q93009); experiment: Ubiquitin rhodamine 110 kinetic assay, USP7 catalytic domain; assay type: biochemical
Method in brief: (§1)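 Human DUB constructs, each N-terminally 6xHis-tagged and expressed in E. coli BL21(DE3): USP7 full length (AA 1–1102), USP7 catalytic domain (AA 208–560), USP8 catalytic domain (AA 743–1110) and USP30 catalytic domain (AA 65–517). Ub-Rho110 was then added and fluorescence (ex 485/em 535 nm) read each minute over 30 min. Initial rates were normalized to no-compound wells and fitted (variable slope) for IC50; each run at least twice, SEM.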

full-length USP7 = experiment: Kinetic Ub-Rho assay, full-length USP7; assay type: biochemical, human; details: dose-response
Method in brief: as §1

USP7 = experiment: Ub-Rho endpoint screen of spiro indolinone expansion set, USP7; assay type: biochemical, human; details: 8-point dose-response in triplicate
Method in brief: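 Enzyme and acoustically dispensed test compound were incubated 1 h; DMSO-only wells served as neutral control. Ub-Rho110 was then added and the reaction run 10 min at room temperature without a quench. Fluorescence was read at ex 485/em 535 nm.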

USP8 [1] = experiment: Ub-Rho endpoint screen of spiro indolinone expansion set, USP8; assay type: biochemical, human; details: 8-point dose-response in triplicate
Method in brief: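 Enzyme and test compound were incubated 10 min; DMSO wells served as control. Ub-Rho110 was then added and the reaction run 30 min–3 h at room temperature depending on DUB. Stopped with assay buffer plus 0.2% TFA and read at ex 485/em 535 nm.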

USP28 catalytic domain = molecular target: T1, USP28 catalytic domain (Homo sapiens, UniProt Q96RU2); experiment: Ubiquitin rhodamine 110 kinetic assay, USP28; assay type: biochemical; details: for potency relative to AZ1: USP28 IC50 compared with AZ1
T1 sequence (Q96RU2 149-703): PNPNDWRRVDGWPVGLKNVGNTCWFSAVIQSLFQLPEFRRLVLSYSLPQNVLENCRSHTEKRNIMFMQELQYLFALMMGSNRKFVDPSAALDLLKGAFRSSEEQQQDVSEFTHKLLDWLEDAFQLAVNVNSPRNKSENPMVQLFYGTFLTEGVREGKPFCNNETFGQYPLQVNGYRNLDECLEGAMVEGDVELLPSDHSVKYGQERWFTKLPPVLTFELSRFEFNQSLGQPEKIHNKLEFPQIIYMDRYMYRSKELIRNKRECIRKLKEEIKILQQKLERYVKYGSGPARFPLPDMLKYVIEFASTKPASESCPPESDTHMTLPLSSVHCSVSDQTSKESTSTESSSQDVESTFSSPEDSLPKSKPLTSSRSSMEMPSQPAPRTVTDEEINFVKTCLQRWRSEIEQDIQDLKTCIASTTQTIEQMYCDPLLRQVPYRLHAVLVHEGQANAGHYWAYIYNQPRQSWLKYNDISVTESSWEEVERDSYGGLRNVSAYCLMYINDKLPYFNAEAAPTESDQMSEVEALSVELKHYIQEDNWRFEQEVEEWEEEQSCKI

USP28 in HEK293T lysates = experiment: Quantitative activity-based protein profiling; assay type: binding, human; details: HEK293T lysate, 250 μM compound, Ub-PA/Ub-VME probes
Method in brief: (§2)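 HEK293T cells were lysed in NP-40/glycerol/TCEP buffer with protease and phosphatase inhibitors, and lysate was diluted to 10 mg/mL. Lysate was incubated with 250 μM test compound or DMSO for 30 min at room temperature, with a selective USP7 inhibitor as positive control. Biotin-Ub-PA and biotin-Ub-VME (1 μM each) were added for 15 min. Labelled proteins were captured on streptavidin, trypsin-digested on bead and TMT-labelled. Quantified by multidimensional LC-MS using reporter-ion protein-level values.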

[2] = test system: USP28 in HEK293T cellular lysate; experiment: Competitive ABPP with western blot readout for USP28; assay type: binding, human; details: 1 hour pre-treatment, dose-response
Method in brief: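 Lysate was pre-incubated with compound or DMSO for 1 h at RT. It was then labeled with 1:1 Ub-PA/Ub-VME (2 μM final) for 30 min at RT with shaking. Samples were denatured at 95°C, run on SDS-PAGE, and immunoblotted with anti-USP28 rabbit monoclonal.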

USP8 catalytic domain = molecular target: T2, USP8 catalytic domain (Homo sapiens, UniProt P40818); experiment: Ubiquitin rhodamine 110 kinetic assay, USP8; assay type: biochemical; details: kinetic Ub-Rho assay
T2 sequence (P40818 743-1110): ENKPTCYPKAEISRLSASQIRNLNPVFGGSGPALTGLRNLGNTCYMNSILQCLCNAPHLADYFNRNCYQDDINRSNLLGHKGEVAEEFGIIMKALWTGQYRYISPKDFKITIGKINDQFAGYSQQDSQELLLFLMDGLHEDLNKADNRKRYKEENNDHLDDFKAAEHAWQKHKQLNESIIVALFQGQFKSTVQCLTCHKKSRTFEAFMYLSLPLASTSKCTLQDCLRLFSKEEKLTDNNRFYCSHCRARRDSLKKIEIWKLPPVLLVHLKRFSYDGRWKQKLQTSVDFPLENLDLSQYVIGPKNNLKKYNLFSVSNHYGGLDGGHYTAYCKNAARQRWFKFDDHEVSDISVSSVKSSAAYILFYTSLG
Method in brief: as §1

USP10 catalytic domain = USP10 catalytic domain (Homo sapiens, UniProt Q14694); experiment: Ubiquitin rhodamine 110 kinetic assay, USP10; assay type: biochemical; details: read-out: IC50 ± SEM, kinetic Ub-Rho assay, 12-point dose-response, mean ± SEM (n)
Sequence of USP10 catalytic domain (Q14694 376-798): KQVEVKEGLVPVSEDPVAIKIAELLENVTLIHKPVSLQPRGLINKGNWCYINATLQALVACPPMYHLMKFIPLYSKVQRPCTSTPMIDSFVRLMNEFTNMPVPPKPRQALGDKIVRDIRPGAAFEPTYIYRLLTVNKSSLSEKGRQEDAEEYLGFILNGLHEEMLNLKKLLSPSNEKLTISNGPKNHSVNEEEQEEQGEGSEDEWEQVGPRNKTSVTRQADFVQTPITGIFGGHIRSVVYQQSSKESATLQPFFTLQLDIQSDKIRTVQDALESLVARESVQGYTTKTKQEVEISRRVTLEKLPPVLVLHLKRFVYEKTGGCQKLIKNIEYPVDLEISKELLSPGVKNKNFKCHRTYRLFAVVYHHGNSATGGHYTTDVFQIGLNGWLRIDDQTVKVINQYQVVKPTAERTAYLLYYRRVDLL
Method in brief: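 Enzyme was the human USP10 catalytic domain (aa 376–798), N-6xHis, E. coli-expressed, purified by Ni-NTA and Superdex 200. Fluorescence (ex 485/em 535 nm) was read every minute for 30 min. Initial rates were normalized to no-compound control and fitted with a variable-slope model; runs ≥2, SEM.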

USP8 [3] = experiment: Ubiquitin-AMC kinetic assay, USP8; assay type: biochemical, human; details: dose-response
Method in brief: (§3)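 Same kinetic protocol as the Ub-Rho110 assay, with Ub-AMC as substrate. His-tagged catalytic domains were used: USP8 (AA 743–1110) and USP10 (AA 376–798). Read at ex 345/em 445 nm each minute over 30 min. IC50 came from initial rates normalized to no-compound wells and was compared with the Ub-Rho110 value.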

USP10 = experiment: Ubiquitin-AMC kinetic assay, USP10; assay type: biochemical, human; details: dose-response
Method in brief: as §3

[4] = test system: native USP25 in HEK293T lysates; experiment: Quantitative activity-based protein profiling; assay type: binding, human; details: HEK293T lysate, 250 μM compound, Ub-PA/Ub-VME probes
Method in brief: as §2

[5] = test system: other DUBs detected in cell lysate; experiment: Quantitative activity-based protein profiling; assay type: binding, human; details: HEK293T lysate, 250 μM compound, Ub-PA/Ub-VME probes
Method in brief: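 Aliquots were treated with 250 μM compound or DMSO for 30 min at RT, then processed to peptides. Peptides were TFA-acidified, C18-desalted, and TMT-labeled for 1 h at RT. Peptides were mapped to unique genes, and reporter ions were aggregated into protein-level values.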

USP30 catalytic domain = molecular target: T3, USP30 catalytic domain (Homo sapiens, UniProt Q70CQ3); experiment: Ubiquitin rhodamine 110 kinetic assay, USP30; assay type: biochemical
T3 sequence (Q70CQ3 65-517): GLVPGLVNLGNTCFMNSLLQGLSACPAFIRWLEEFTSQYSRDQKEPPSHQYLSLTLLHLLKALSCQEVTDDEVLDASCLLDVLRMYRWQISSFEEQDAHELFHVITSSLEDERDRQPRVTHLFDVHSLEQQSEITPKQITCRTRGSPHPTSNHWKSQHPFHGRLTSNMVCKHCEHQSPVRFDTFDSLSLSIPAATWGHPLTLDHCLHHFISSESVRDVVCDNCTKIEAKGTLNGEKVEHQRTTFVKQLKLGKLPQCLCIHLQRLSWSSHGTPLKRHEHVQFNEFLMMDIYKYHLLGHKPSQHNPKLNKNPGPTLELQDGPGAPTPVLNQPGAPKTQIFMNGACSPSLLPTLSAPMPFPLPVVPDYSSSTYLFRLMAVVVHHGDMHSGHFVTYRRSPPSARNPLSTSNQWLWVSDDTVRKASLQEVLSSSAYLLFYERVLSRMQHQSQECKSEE
Method in brief: as §1

[6] = IC50 ± SEM, USP28, catalytic domain of the human protein, kinetic Ub-Rho assay, mean ± SEM (n)

Sequence of USP7 catalytic domain (Q93009 208-560): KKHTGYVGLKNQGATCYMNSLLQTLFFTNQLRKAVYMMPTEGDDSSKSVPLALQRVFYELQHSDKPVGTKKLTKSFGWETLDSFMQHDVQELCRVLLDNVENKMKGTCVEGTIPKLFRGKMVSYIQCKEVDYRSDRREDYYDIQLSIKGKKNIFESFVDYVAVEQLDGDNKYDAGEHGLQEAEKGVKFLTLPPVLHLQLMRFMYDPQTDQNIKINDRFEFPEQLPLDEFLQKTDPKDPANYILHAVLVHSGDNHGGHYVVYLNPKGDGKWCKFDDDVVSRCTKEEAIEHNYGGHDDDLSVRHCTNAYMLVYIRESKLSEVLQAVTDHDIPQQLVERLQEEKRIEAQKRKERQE

SMILES: CC(C)c1[nH]nc2c1C1(C(=O)Nc3ccccc31)C(C#N)=C(N)O2 (centres unmarked) [AV-9606–41, 6’-amino-3’-isopropyl-2-oxo-2’H-spiro[indoline-3,4’-pyrano[2,3-c]pyrazole]-5’-carbonitrile]
IC50 (USP7 catalytic domain): 3830 ± 1600 nM | inhibition of full-length USP7 (full-length USP7): no inhibition of full-length protein; also recorded: no activity against a full-length protein | activity against USP7 in expansion set screen (USP7): active against USP7 | activity against USP8 in expansion set screen (USP8 [1]): inactive against USP8

SMILES: Cc1ccc(S(=O)(=O)N(C)C)cc1NC(=O)Cc1ccc(Cl)c(Cl)c1 [AV-9606–129, 2-(3,4-dichlorophenyl)-N-(5-(N,N-dimethylsulfamoyl)-2-methylphenyl)acetamide]
IC50 (USP28 catalytic domain; [6]): 402 ± 197 nM

SMILES: Cc1nn(-c2ccccc2)c2c1C1(C(=O)Nc3ccccc31)N1C(=N2)Sc2ccccc21 (centres unmarked) [AV-9606–27, 3-methyl-1-phenyl-1H-spiro[benzo[4,5]thiazolo[3,2-a]pyrazolo[3,4-d]pyrimidine-4,3’-indolin]-2’-one]
IC50 (USP7 catalytic domain; read-out: IC50 ± SEM, USP7, kinetic Ub-Rho assay, 12-point dose-response, mean ± SEM (n)): 4680 ± 1050 nM

SMILES: OCCNCc1cc(Br)ccc1OCc1ccc(F)c(C(F)(F)F)c1 [AZ1]
blockage of probe labeling of USP25 [4]: strongly blocked labeling of USP25 | blockage of probe labeling of USP28 (USP28 in HEK293T lysates): little impact on USP28 | activity toward other DUBs detected [5]: did not exhibit activity toward any other DUBs

SMILES: O=C1c2ccccc2NC2(C(=O)Nc3ccc(Br)cc32)N1c1ccccc1 (centres unmarked) [AV-9606–99, 5-bromo-3’-phenyl-1’H-spiro[indoline-3,2’-quinazoline]-2,4’(3’H)-dione]
IC50 (USP28 catalytic domain; [6]): 4330 ± 1080 nM

Further lines, with some results ahead:

IC50 (USP28 catalytic domain; IC50, USP28): ≤ 100 nM | IC50 (USP28 catalytic domain; [6]): 46 ± 17 nM | potency relative to AZ1 (USP28 catalytic domain): approximately 10 fold
SMILES: CCCc1nc2sc3c(NCCc4ccc(OC)c(OC)c4)ncnc3c2c2c1CCC2 [bin-01–07-07, N-(3,4-dimethoxyphenethyl)-4-propyl-2,3-dihydro-1H-cyclopenta[4’,5’]pyrido[3’,2’:4,5]thieno[3,2-d]pyrimidin-7-amine]
blockage of probe labeling of USP28 (USP28 in HEK293T lysates): strong inhibition of USP28 | blockage of USP28 labeling by covalent probe (western blot) [2]: good dose-dependent inhibition and prevention of probe labeling

IC50 (USP28 catalytic domain; [6]): 176 ± 73 nM
SMILES: O=c1ccc(-c2noc(Cc3cccc(Cl)c3)n2)c[nH]1 [AV-11324–75, 5-(5-(3-chlorobenzyl)-1,2,4-oxadiazol-3-yl)pyridin-2(1H)-one]
blockage of USP28 labeling by covalent probe (western blot) [2]: good dose-dependent inhibition and prevention of probe labeling

inhibition of off-target DUB USP8 (USP8 catalytic domain): confirmed inhibition | IC50 (USP10 catalytic domain): 26600 ± 4690 nM | increase in IC50 value with Ubiquitin-AMC versus Ub-Rho (USP8 [3]): 3–10 fold | increase in IC50 value with Ubiquitin-AMC versus Ub-Rho (USP10): 3–10 fold
SMILES: COc1ccc(C(=O)COC(=O)c2ccccc2NS(=O)(=O)c2ccc(O)c([N+](=O)[O-])c2)cc1 [Compound Z56965384]

IC50 (USP28 catalytic domain; IC50, USP28): ≤ 100 nM | potency relative to AZ1 (USP28 catalytic domain): approximately 10 fold
SMILES: O=c1ccc(-c2noc(Cc3ccc(Cl)c(Cl)c3)n2)c[nH]1 [AV-9606–180, 5-(5-(3,4-dichlorobenzyl)-1,2,4-oxadiazol-3-yl)pyridin-2(1H)-one]
blockage of probe labeling of USP28 (USP28 in HEK293T lysates): strong inhibition of USP28 | blockage of USP28 labeling by covalent probe (western blot) [2]: good dose-dependent inhibition and prevention of probe labeling

IC50 (USP30 catalytic domain): 275 ± 70 nM
SMILES: CC(C)NS(=O)(=O)c1cccc2c(NC(=O)[C@H](Cc3ccccc3)NC(=O)c3ccccc3)cccc12 [AV-11324–5, (S)-N-(1-((5-(N-isopropylsulfamoyl)naphthalen-1-yl)amino)-1-oxo-3-phenylpropan-2-yl)benzamide]
